# The source made the active and inactive calls. The calls are words filed in the database; no cut-off is given here. Starred links: 1 amine or outer side, 2 acyl side, 3 side chain; linkers in the order of their positions; H or OH if unused. Positions of bridges follow the written chain, without caps; N, C: chain ends. Non-standard residues stand in square brackets, D forms with d. Residues, ends and D or L forms follow the SMILES beside them. Chains are numbered I, II in the order given. Actinocin(1to9) = Cc1c2oc3c(C)ccc(C(=O)[*:2])c3nc-2c(C(=O)[*:1])c(N)c1=O; NMeV = CN[C@H](C(=O)O)C(C)C; Sar = CNCC(=O)O
# Columns and labels:
# Bacillus subtilis = experiment: Antibacterial activity against Bacillus subtilis ATCC 6633 after 16 to 48 hrs; type: functional
# Outline: (§1)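 MIC determined against each bacterial strain after 16–48 h incubation, in triplicate. DMSO vehicle was the negative control, and kanamycin and ampicillin were the positive controls.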
# Micrococcus luteus = experiment: Antibacterial activity against Micrococcus luteus ATCC 15307 after 16 to 48 hrs; type: functional; outline: as §1
# Staphylococcus aureus = experiment: Antibacterial activity against Staphylococcus aureus ATCC 6538 after 16 to 48 hrs; type: functional; outline: as §1
# Saccharomyces cerevisiae = experiment: Antifungal activity against Saccharomyces cerevisiae ATCC 204508 after 16 to 48 hrs; type: functional
# Outline: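 MIC determined against the S. cerevisiae strain after 16–48 h incubation, in triplicate. DMSO vehicle was the negative control and amphotericin B the positive control.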
# PC-3 [1] = experiment: Antiproliferative activity against human PC3 cells assessed as reduction in cell viability after 72 hrs by alamar blue assay; type: functional, cell-based; settings: PC-3, 72 h
# Outline: (§2)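 Cancer cell viability measured after 72 h exposure, in triplicate, and EC50/IC50 derived. DMSO served as the negative control. Positive controls were actinomycin D at 20 μM and H2O2 at 2 mM, each taken as 0% viable cells.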
# Mycolicibacterium aurum = experiment: Antibacterial activity against Mycobacterium aurum ATCC 23366 after 16 to 48 hrs; type: functional; outline: as §1
# Salmonella enterica = experiment: Antibacterial activity against Salmonella enterica ATCC 10708 after 16 to 48 hrs; type: functional; outline: as §1
# Escherichia coli = experiment: Antibacterial activity against Escherichia coli ATCC 12435 after 16 to 48 hrs; type: functional; outline: as §1
# A549 [2] = experiment: Antiproliferative activity against human A549 cells assessed as reduction in cell viability after 72 hrs by alamar blue assay; type: functional, cell-based; settings: A549, 72 h; outline: as §2
# [3] = molecular target: Eukaryotic translation initiation factor 4E-binding protein 1 (Homo sapiens) (UniProt Q13541); experiment: Inhibition of 4E-BP1 phosphorylation in human HCT116 cells at 1 uM after 6 hrs by Western blot analysis; type: cell-based
# Outline: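 HCT116 cells treated for 6 h with compound at 1 or 2 μM, or with DMSO as negative control. Lysates analysed by Western blot for phosphorylated 4E-BP1 alongside related proteins.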
# Ambystoma mexicanum = experiment: Toxicity in axolotl embryo at 1 uM after 7 days by tail regeneration assay; type: organism-based; settings: in vivo, 168 h
# Outline: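 Axolotl embryos (Ambystoma Genetic Stock Center) had the tail amputated and were exposed to 1 μM compound. Regeneration, judged by a rounded tail tip, was scored at 7 days post-amputation. DMSO vehicle was the negative control and geldanamycin the positive control.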
# A549 [4] = experiment: Antiproliferative activity against human A549 cells assessed as cell viability at 20 uM after 72 hrs by alamar blue assay relative to control; type: functional; settings: A549, 72 h, read-out: Activity
# PC-3 [5] = experiment: Antiproliferative activity against human PC3 cells assessed as cell viability at 20 uM after 72 hrs by alamar blue assay relative to control; type: functional; settings: PC-3, 72 h, read-out: Activity
# Chain of Eukaryotic translation initiation factor 4E-binding protein 1 (Homo sapiens) (Q13541 whole entry): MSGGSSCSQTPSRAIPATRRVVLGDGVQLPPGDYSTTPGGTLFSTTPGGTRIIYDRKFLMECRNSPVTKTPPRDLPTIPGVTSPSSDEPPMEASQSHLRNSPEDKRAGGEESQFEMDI
SMILES,MIC (Bacillus subtilis) [µM],MIC (Micrococcus luteus) [µM],MIC (Staphylococcus aureus) [µM],MIC (Saccharomyces cerevisiae) [µM],EC50 (PC-3 [1]) [µM],MIC (Mycolicibacterium aurum) [µM],MIC (Salmonella enterica) [µM],MIC (Escherichia coli) [µM],EC50 (A549 [2]) [µM],inhibition [3],Activity (Ambystoma mexicanum),viability at 20 µM (A549 [4]) [%],viability at 20 µM (PC-3 [5]) [%]
Cc1cc(=O)[nH]c2c(O)c3c(cc12)c(CO)cc(=O)n3C,> 24,> 24,> 24,> 24,> 100,> 24,> 24,> 24,> 100,,,,
C[C@@H]1[C@H](O)[C@@H](C)/C=C/C=C/C=C/C=C/C=C/C=C/C=C/[C@H](O[C@@H]2O[C@H](C)[C@@H](O)[C@H](N)[C@@H]2O)C[C@@H]2O[C@](O)(C[C@@H](O)C[C@@H](O)[C@H](O)CC[C@@H](O)C[C@@H](O)CC(=O)O[C@H]1C)C[C@H](O)[C@H]2C(=O)O [AMPHOTERICIN B],,,,2,,,,,,,,,
Cc1cc(=O)n2c3c(c4c(cc13)c(C(=O)O)cc(=O)n4C)OC2,> 24,> 24,> 24,> 24,> 100,> 24,> 24,> 24,> 100,,,,
Cc1cc(=O)[nH]c2c1C(=O)c1c(C)cc(=O)n(C)c1C2=O,12,12,12,> 24,0.15,> 24,> 24,> 24,0.25,Active,,,
COC(=O)c1cc2cc3c(c(O)c2c(=O)o1)O[C@]1(CC3)Cc2c(O)c3c(c(O)c2O1)C(=O)C(OC)=CC3=O,0.02,0.15,0.075,3,> 100,12,> 24,> 24,> 100,,Non-Toxic,,
CO[C@H]1/C=C/O[C@@]2(C)Oc3c(C)c(O)c4c(O)c(c(/C=N/N5CCN(C)CC5)c(O)c4c3C2=O)NC(=O)/C(C)=C\C=C\[C@H](C)[C@H](O)[C@@H](C)[C@@H](O)[C@@H](C)[C@H](OC(C)=O)[C@@H]1C [RIFAMPIN],,,,,,2,,,,,,,
NC[C@H]1O[C@H](O[C@H]2[C@H](O)[C@@H](O[C@H]3O[C@H](CO)[C@@H](O)[C@H](N)[C@H]3O)[C@H](N)C[C@@H]2N)[C@H](O)[C@@H](O)[C@@H]1O [KANAMYCIN],2,15,7.5,,,,14,7.5,,,,,
"Cc1c2oc3c(C)ccc(C(=O)N[C@@H]4C(=O)N[C@H](C(C)C)C(=O)N5CCC[C@H]5C(=O)N(C)CC(=O)N(C)[C@@H](C(C)C)C(=O)O[C@@H]4C)c3nc-2c(C(=O)N[C@@H]2C(=O)N[C@H](C(C)C)C(=O)N3CCC[C@H]3C(=O)N(C)CC(=O)N(C)[C@@H](C(C)C)C(=O)O[C@@H]2C)c(N)c1=O [DACTINOMYCIN] (I: T[dV]P[Sar][NMeV] / II: T[dV]P[Sar][NMeV]; ester I:1-I:C, II:1-II:C; linker I:N-II:N via Actinocin(1to9))",,,,,,,,,,,,0,0
CC1(C)S[C@@H]2[C@H](NC(=O)[C@H](N)c3ccccc3)C(=O)N2[C@H]1C(=O)O [AMPICILLIN],,25,12,,,,25,25,,,,,
Cc1cc(=O)n(C)c2c(O)c3c(cc12)c(C)cc(=O)n3C,6,12,12,> 24,1.14,> 24,> 24,> 24,15.2,,,,

# The next lines start with results.
MIC (Bacillus subtilis) [µM],MIC (Micrococcus luteus) [µM],MIC (Staphylococcus aureus) [µM],MIC (Saccharomyces cerevisiae) [µM],EC50 (PC-3 [1]) [µM],MIC (Mycolicibacterium aurum) [µM],MIC (Salmonella enterica) [µM],MIC (Escherichia coli) [µM],EC50 (A549 [2]) [µM],inhibition [3],SMILES,Activity (Ambystoma mexicanum),viability at 20 µM (A549 [4]) [%],viability at 20 µM (PC-3 [5]) [%]
12,6,12,12,> 100,> 24,> 24,> 24,> 100,,COC(=O)c1cc2cc3c(c(O)c2c(=O)o1)O[C@]1(CC3)CC2=C(O1)C(=O)c1c(O)c(OC)cc(OC)c1C2=O,,,
> 24,> 24,> 24,> 24,> 100,> 24,> 24,> 24,> 100,,C/C=C/C=C/[C@H]1C[C@H](O)CCN1,,,
0.4,1.5,3,> 24,> 100,> 24,> 24,> 24,> 100,,COC(=O)c1cc2cc(CCc3cc4c(o3)C(=O)c3c(O)c(OC)cc(OC)c3C4=O)c(O)c(O)c2c(=O)o1,,,
12,12,> 24,> 24,> 100,> 24,> 24,> 24,> 100,,Cc1cc(=O)n2c3c(c4c(cc13)c(CO)cc(=O)n4C)OC2,,,
